# From PubChem
# ANO1 block: mouse TMEM16A channel inhibition, primary screen; HEK293 TMEM16A/YFP iodide influx fluorescence, ionomycin; normalized B-score (activity score, 25-100; higher = stronger inhibition) at 10 µM; 310,000 compounds, 1.2% hits;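 active = ratio plate-corrected score three or more library SD toward inhibition, starting fluorescence score within five deviations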;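 also: score derived from kinetic fluorescence span divided by baseline fluorescence per well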
# Target sequence (Q8BHY3 whole entry, looked up): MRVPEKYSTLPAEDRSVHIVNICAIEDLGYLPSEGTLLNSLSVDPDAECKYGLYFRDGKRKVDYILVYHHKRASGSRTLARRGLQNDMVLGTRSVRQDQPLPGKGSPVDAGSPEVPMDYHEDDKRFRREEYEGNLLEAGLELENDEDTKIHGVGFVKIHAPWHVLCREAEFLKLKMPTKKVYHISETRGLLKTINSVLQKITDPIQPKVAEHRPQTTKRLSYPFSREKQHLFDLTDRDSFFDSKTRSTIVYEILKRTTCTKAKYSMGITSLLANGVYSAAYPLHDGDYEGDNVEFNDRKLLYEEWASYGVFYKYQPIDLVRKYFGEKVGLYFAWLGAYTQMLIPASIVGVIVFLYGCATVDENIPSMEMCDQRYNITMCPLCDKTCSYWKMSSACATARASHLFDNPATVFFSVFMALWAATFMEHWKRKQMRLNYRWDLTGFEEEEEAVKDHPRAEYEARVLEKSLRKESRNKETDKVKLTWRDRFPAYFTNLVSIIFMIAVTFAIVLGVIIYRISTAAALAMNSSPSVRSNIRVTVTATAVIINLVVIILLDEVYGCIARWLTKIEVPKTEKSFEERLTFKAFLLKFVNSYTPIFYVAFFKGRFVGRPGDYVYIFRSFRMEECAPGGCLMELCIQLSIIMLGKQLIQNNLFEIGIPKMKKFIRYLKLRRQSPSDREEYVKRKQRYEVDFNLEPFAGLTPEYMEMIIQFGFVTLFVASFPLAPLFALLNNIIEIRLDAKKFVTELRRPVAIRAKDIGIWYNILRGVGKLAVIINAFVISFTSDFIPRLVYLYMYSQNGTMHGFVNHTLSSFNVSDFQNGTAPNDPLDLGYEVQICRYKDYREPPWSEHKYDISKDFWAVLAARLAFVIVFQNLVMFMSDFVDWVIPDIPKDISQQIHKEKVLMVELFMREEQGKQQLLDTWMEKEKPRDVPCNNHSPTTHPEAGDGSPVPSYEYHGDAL
# CHT allo act: allosterically activates the human high affinity choline transporter. CHT-expressing cells, membrane potential dye, choline EC20; stronger effect = higher value; LV-AA mutant CHT in HEK293 cells. B-score at 10 µM. 310,000 compounds, 0.49% hits;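 active = initial fluorescence not abnormally high and integrated response B-score, plate-corrected, over 3 SD above library mean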
# VIM-2 inh: inhibitors of Pseudomonas aeruginosa VIM-2 metallo-beta-lactamase; purified VIM-2, nitrocefin hydrolysis, epi-absorbance fluorescence; 290,000 compounds, 0.89% hits; inhibition, % at 5.6 µM;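 active = inhibition above the mean of all tested compounds plus 3 SD, cutoff set per screening run, cut at about 7.5% in these data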;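 also: red hydrolysis product quenches plate fluorescence so inhibitors raise well fluorescence; 0% = enzyme with DMSO and 100% = DMSO without enzyme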
# TMEM16A act: activates or potentiates the mouse TMEM16A chloride channel; HEK293 TMEM16A/YFP-H148Q/I152L, iodide quench fluorescence; stronger effect = lower value; B-score at 10 µM; 340,000 compounds, 0.3% hits; AID 623877;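 active = fluorescence-ratio B-score plate-corrected deviation score at least 3 library SD below zero, with starting fluorescence score within 5 deviations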;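 also: channel opened by trigger with iodide after compound preincubation; score built on the fluorescence ratio of max minus min over baseline; more negative score means more quench and so TMEM16A activation or potentiation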
# IMP-1 inh: blocks Pseudomonas aeruginosa IMP-1 metallo-beta-lactamase | inhibition, % at 5.6 µM | purified IMP-1, nitrocefin hydrolysis, epi-absorbance fluorescence | 290,000 compounds, 0.45% hits;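 active = inhibition above the mean plus 3 SD of all compounds in the same screening run, cut at about 4.5% in these data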;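 also: 0% = IMP-1 with DMSO and 100% = DMSO wells lacking enzyme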
#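 Material – recombinant IMP-1 enzyme, purified · Amount – IMP-1 0.2 nM before substrate addition · Medium – HEPES buffer pH 7.1 with ZnSO4 and Brij 35 · Timing – 25 °C, 15 min preincubation, 25 min reaction · Measured by – plate fluorescence quenching by hydrolysis product, ex 480/em 530 nm · Read-out – percent enzyme inhibition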
# CHT inh: human CHT choline transport inhibition; Q9GZV3; CHT-expressing cells, membrane potential dye, choline response; stronger effect = lower value; B-score at 10 µM; 310,000 compounds, 0.86% hits; AID 488975;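 active = B-score over 3 SD under the library average, and starting fluorescence ratio not unusually high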;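 also: choline stimulus applied at its EC90 after an EC20 pre-addition; B-score computed on integrated fluorescence ratio after choline addition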
# CHT inh conf: human CHT inhibition, confirmatory screen. CHT activity remaining % of control (stronger effect = lower value), % at 10 µM. 2,400 compounds, 70% hits. shares compounds with CHT inh. CHT-expressing cells, choline membrane potential dye; LV-to-AA substituted CHT, HEK293 cells;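 active = choline transporter activity left, mean of duplicates at 10 µM, below buffer-only control mean minus 3 SD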;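 also: depolarization triggered by choline at its EC90 following an EC20 pre-addition; 0% = hemicholinium-3 full block and 100% = buffer-only control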
# HEK293 MPD ctr: activity in parental HEK293 cells lacking CHT; shares compounds with CHT inh; membrane potential dye, choline response; active = decrease or increase beyond buffer ±3SD; membrane potential ratio readout (active if shifted either direction beyond buffer ±3SD; no single direction) at 10 µM; 2,400 compounds, 4% hits; AID 493222;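 also: parental cells lack the transporter so any hit is non-specific; ratio is peak minus trough fluorescence over baseline after EC90 choline challenge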
# * = called active by the depositor; i = inactive; nt = no result shown. Hits are enriched below; roughly 3.4% of the tested compounds scored in any of these assays.
SMILES,ANO1 block,CHT allo act,VIM-2 inh,TMEM16A act,IMP-1 inh,CHT inh,CHT inh conf,HEK293 MPD ctr
CCOC(=O)c1sc(NC(=O)CSc2nc3c(c(=O)n2-c2ccc(C)cc2)SCC3)c(C(=O)OCC)c1C,i,i,-1,i,1,-7*,69%*,i
Fc1ccc(CNc2ccc(N3CCN(Cc4ccccc4)CC3)cc2)cc1,i,i,-3,i,-25,i,i,i
COc1ccc2[nH]c3c(NCc4ccco4)ncnc3c2c1,i,i,-4,nt,-1,i,nt,nt
COc1ccc(S(=O)(=O)N2CCN(C(=O)c3ccco3)CC2)c(C)c1C,i,i,-2,i,-3,i,nt,nt
O=C(O)CCc1nc2cc(C(F)(F)F)ccc2n(Cc2ccccc2)c1=O,i,i,2,i,-1,i,nt,nt
CC(C)(C)C(=O)NC(=S)N1CCCC1,i,i,-1,i,-3,i,nt,nt
CCc1ccc(-n2c(C)cc(/C=N/NC(=O)OC)c2C)cc1,i,i,-3,i,-3,-8.6*,62%*,i
Cc1ccc(N2CCN(C(=O)C3CCCN(c4ncnc5c4nc4n5CCCCC4)C3)CC2)c(C)c1 (configuration not stated),i,i,-3,i,-2,-5.9*,45%*,i
COc1ccc(-c2n[nH]c(=S)n2C2CCCCC2)cc1,i,i,7,i,-3,i,nt,nt
CCN(CC)CCCNC(=O)c1cc(-c2ccc(Cl)c(Cl)c2)on1,i,i,3,i,0,-6.7*,31%*,i
c1ccc(-c2csc(NC3=NCCCCC3)n2)cc1,i,i,-4,i,-1,-7.1*,i,i
COc1ccc(CCC(=O)N2CCCc3ccccc32)cc1,i,i,-1,i,-1,i,nt,nt
O=c1c2ccccc2[nH]c(=S)n1CCN1CCCCC1,i,i,0,i,-1,-12*,40%*,i
Cc1ccc(NC(=S)NNC(=O)C2CC2c2ccc(C)cc2)cc1 (configuration not stated),i,i,-2,i,-4,-5.5*,58%*,i
CC(C)c1ccc(/C=C/c2ccc(=O)n(C)n2)cc1,i,i,0,i,0,-6.9*,i,i
Cc1ccsc1C1Nc2ccc3ncccc3c2C2=C1C(=O)CCC2 (configuration not stated),i,i,-2,i,3,i,nt,nt
Cc1csc2nc(CSc3nncn3-c3ccccc3)c(Br)n12,i,i,0,i,-2,i,nt,nt
Cc1ccc(C(=O)C[n+]2cccc3ccccc32)cc1,i,i,1,i,-1,-6.5*,29%*,i
CCC(C(=O)Nc1ccc(OC)c(Cl)c1)c1ccccc1 (configuration not stated),i,i,-1,i,0,-6.6*,i,i
COc1ccc(C(C(=O)NC2CCCCC2)N(CC2CCCO2)C(=O)C2COc3ccccc3O2)cc1OC (configuration not stated),i,i,-1,i,-3,-5.9*,i,i
Cc1ccc(C)c(NC(=O)c2cccc(Oc3ccc([N+](=O)[O-])cc3Cl)c2)c1,i,i,-2,i,-4,-7.2*,49%*,i
CCCCn1c(NC(=O)c2ccccc2)c(C#N)c2nc3ccccc3nc21,nt,nt,-2,i,1,nt,nt,nt
O=C(CCC1CCCC1)NCCS(=O)(=O)N1CCN(c2ccc(F)cc2)CC1,i,i,nt,i,nt,-5.2*,i,i
O=C(NC1=NCCS1)c1cccc(S(=O)(=O)N2CCOCC2)c1,nt,nt,nt,i,nt,nt,nt,nt
COc1cc(/C=C2/C(=O)ON=C2c2ccccc2)ccc1O,i,i,-2,i,0,-6.7*,37%*,i
SMILES,ANO1 block,CHT allo act,VIM-2 inh,TMEM16A act,IMP-1 inh,CHT inh,CHT inh conf,HEK293 MPD ctr
OCCCNCc1ccc(N(c2ccccc2)c2ccccc2)cc1,i,i,-1,i,-2,i,nt,nt
O=C(Nc1ccccc1)N1CCCC(c2nc(-c3ccc(F)cc3)no2)C1 (configuration not stated),i,i,-3,i,-1,-5.9*,i,i
Cc1cccc(N2CCN(C(=O)c3ccc(CNc4c(N5CCC(C)CC5)c(=O)c4=O)cc3)CC2C)c1 (configuration not stated),i,i,-3,i,-3,-5.4*,70%*,i
O=C(CN1C(=O)NC(c2ccccc2)(c2ccccc2)C1=O)NCCNCCO,i,i,-1,i,-4,i,nt,nt
COc1ccc(C(=O)C2CCN(C(=S)NCCc3ccc(OC)c(OC)c3)CC2)cc1,i,i,-5,i,-5,i,nt,nt
Cn1c(-c2ccccc2)cnc1NCc1ccccc1,i,i,-2,i,-2,-7.2*,46%*,i
CCCN(C1CCS(=O)(=O)C1)S(=O)(=O)c1ccc(F)cc1 (configuration not stated),i,i,nt,i,nt,i,nt,nt
O=[N+]([O-])c1cccc(S(=O)(=O)N2CCCCC2c2cccnc2)c1 (configuration not stated),i,i,-3,i,-3,i,nt,nt
O=C1NC(=O)/C(=C/c2ccc(-c3cc(C(=O)O)ccc3Cl)o2)S1,i,i,6,i,-2,i,nt,nt
CCN1CCN(c2cc(C)c3cc(NC(=S)N4CCOCC4)ccc3n2)CC1,i,i,2,i,-2,-5.8*,39%*,i
CCc1nnc(NS(=O)(=O)c2ccc(NC(=O)c3ccc(C#N)cc3)cc2)s1,i,i,-1,i,-1,i,nt,nt
COC(=O)C(CC(=O)c1ccccc1)CC(=O)c1ccccc1,i,i,-1,i,-1,-5*,i,i
Cc1ccccc1C(=O)N=c1ccn(-c2nc3ccccc3nc2NS(=O)(=O)c2ccc(F)cc2)cc1,i,i,-2,i,-3,-5.9*,i,i
